# PostGolgi yeast – phenotypic screen on post-Golgi transport, primary screen; post-Golgi transport phenotypic cell assay; inhibition, % at 10 µM; hit rate 0.9% among 98,000;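 note: yeast cells grown in 1536-well plates; yeast grown about 18 h at 30C before absorbance read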
# HePTP inhibitor – inhibitors of human HePTP phosphatase, primary screen, biochemical, absorbance, leukemia target; hit rate 0.64% among 110,000; Tyrosine-protein phosphatase non-receptor type 7 (Homo sapiens), P35236; recombinant HePTP phosphatase activity, OD absorbance; inhibition, % at 20 µM; AID 521, 2006; in the data active = inhibition above about 50%
# Target sequence (P35236 whole entry, looked up): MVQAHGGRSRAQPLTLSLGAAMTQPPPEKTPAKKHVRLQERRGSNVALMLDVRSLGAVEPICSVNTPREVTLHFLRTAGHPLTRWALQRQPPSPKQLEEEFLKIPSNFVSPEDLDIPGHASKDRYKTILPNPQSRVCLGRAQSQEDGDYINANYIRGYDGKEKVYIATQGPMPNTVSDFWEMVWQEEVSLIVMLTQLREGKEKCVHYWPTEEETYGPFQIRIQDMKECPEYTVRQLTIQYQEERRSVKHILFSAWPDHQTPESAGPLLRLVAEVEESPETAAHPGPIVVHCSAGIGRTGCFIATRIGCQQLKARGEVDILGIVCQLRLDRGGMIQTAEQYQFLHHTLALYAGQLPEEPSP
# PLAP activator – PLAP enzyme activators, biochemical, luminescence, HTS; purified PLAP enzyme, luminescent substrate read-out; hits give high values; activation fold at 20 µM; hit rate 1.2% among 96,000; in the data active = activation fold above about 2
# PostGolgi ctrl – growth inhibition of yeast control strain, primary screen, counter-screen for post-Golgi transport modulator project | efflux-deficient yeast background strain, growth absorbance A615, 16 h | inhibition, % at 10 µM | hit rate 5% among 98,000 | AID 738, 2007
# tolC growth inh – growth inhibitors of E. coli tolC mutant, primary screen, strain BW25113 ΔtolC::kan, 384-well; OD615; growth inhibition, % at 10 µM (by protocol); hit rate 2.2% among 65,000; AID 573, 2007;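 active = growth inhibition at or above a cutoff equal to the mean over every tested compound plus 3 SD, cut at about 60% in these data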;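 note: growth measured after 20 h incubation at 37 °C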
#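 Signal: optical density read at 615 nm; Assay system: E. coli ΔtolC::kan strain BW25113; Times: 20 h incubation with compound, 37 °C; Dosing: 10 µM final, single dose.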
# Ecoli WT expand – growth inhibitors of wild-type E. coli, primary screen, strain BW25113, expanded library, OD600. OD600 absorbance. growth inhibition, % at 100 µM. hit rate 0.15% among 98,000. AID 710, 2007;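 active = growth inhibition above about 50% at one test dose, limit read from the data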;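 note: growth measured after 20 h incubation at 37 °C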
# Numbers stand for hits; - = inactive; . = not tested or not shown. Hits are enriched below; roughly 5.4% of the tested compounds scored in any of these assays. Cut-off read from the data, not from the text of the source, unless noted: active = inhibition above about 30%; inactive = the rest.
SMILES,PostGolgi yeast,HePTP inhibitor,PLAP activator,PostGolgi ctrl,tolC growth inh,Ecoli WT expand
CC1CCN(c2nc3c(c(=O)[nH]c(=O)n3C)n2Cc2ccccc2Cl)CC1,-,-,.,40,-,-
Cc1sc(NC(=O)c2ccco2)c(C(c2cccnc2)N2CCN(c3ccc(F)cc3)CC2)c1C (stereo not given),-,-,-,-,-,-
CCOC(=O)C1=C(C)NC2=C(C(=O)c3ccccc32)C1c1cccs1 (stereo not given),.,-,.,.,.,.
Cc1ccc2[nH]c(=O)c(-c3nc4cc(C)ccn4c3NCc3ccco3)cc2c1,-,-,-,-,-,-
COC(=O)Nc1ccc(S(=O)(=O)Nc2ccc(C)cc2)cc1,39.3,.,-,37.0,.,-
O=S(=O)(Cc1ccccc1)/C1=C(\N2CCOCC2)CCCCCC1,-,-,-,40,-,-
CCC(C)N1CC(C(=O)NC2CCCCC2)CC1=O (stereo not given),-,-,-,33,-,-
Brc1ccc2[nH]c3c(N4CCc5ccccc5C4)ncnc3c2c1,42,.,-,76,.,-
CCN1C(=O)/C(=C2\SC(=O)N(Cc3ccccc3)C2=O)c2ccccc21,.,-,.,.,.,.
CC(C)(C)c1ccc(Cn2nnc3c(=O)[nH]c(C4CCCN(C(=O)Cc5cccs5)C4)nc32)cc1 (stereo not given),-,-,-,-,87.7,-
COc1cccc(NC(=O)C(=O)NCC(C)C)c1,.,-,.,.,.,.
O=C(NCc1ccc2c(c1)OCO2)c1ccc(CN2CCOCC2)cc1,-,-,-,32.9,-,-
Cc1cc([N+](=O)[O-])ccc1NCc1ccccc1,-,.,-,-,.,-
COc1ccc(S(=O)(=O)NNC(=O)c2ccc([N+](=O)[O-])cc2)cc1,.,-,.,.,.,.
COc1c(Cl)cc(/C=C2/SC(=S)N(c3ccccc3)C2=O)cc1Cl,.,-,.,.,.,.
COc1ccc(N2C(=O)c3ccc(C(=O)Nc4cc(Cl)ccc4C(=O)O)cc3C2=O)cc1,.,102,.,.,.,.
CCn1c(Cc2ccc(OC)cc2)nnc1SCC(=O)NC1CCCCC1,-,-,-,31.0,-,-
CCCCn1c(N2CCC(Cc3ccccc3)CC2)nc2c1c(=O)[nH]c(=O)n2C,-,-,-,63,100,-
Clc1ccc(-c2nc3cnccn3c2Nc2ccc3c(c2)OCO3)cc1,-,.,-,38,.,-
Cc1ccccc1Cn1cnc2c([N+](=O)[O-])c(C)c(C)cc21,-,.,-,40.2,.,-
Cc1ccccc1C(=O)Nc1cccc(NC(=O)c2cccc(Cl)c2)c1,.,-,.,.,.,.
N#Cc1ccc(CSc2nnc(-c3cccs3)n2-c2ccccc2)cc1,-,-,-,43,74,-
CCOc1cc(C(=O)Nc2ccc(N3CCOCC3)cc2)cc(OCC)c1OCC,.,-,.,.,.,.
O=C(Nc1ccc(NC(=O)c2ccc(-c3ccc(Br)cc3)o2)cc1)c1ccco1,.,-,.,.,.,.
Cc1cc(C)c2nc(Cl)c(CN(Cc3ccco3)C(=O)Nc3ccccc3C)cc2c1,-,.,-,34,.,-
SMILES,PostGolgi yeast,HePTP inhibitor,PLAP activator,PostGolgi ctrl,tolC growth inh,Ecoli WT expand
COc1ccc(/C(O)=C2/C(=O)C(=O)N(CC3CCCO3)C2c2cccc(OC)c2)cc1 (stereo not given),-,-,.,-,100.0,-
O=C(Nc1ccc2oc(-c3ccccc3Cl)nc2c1)c1ncn[nH]1,-,-,2,-,-,-
COC(=O)c1cccc(NC(=O)c2ccccc2OC)c1,.,-,.,.,.,.
O=C(Nc1ccccc1C(=O)OCc1nnc(-c2ccccc2)o1)c1ccco1,-,-,-,48,-,-
BrC(=C\c1ccccc1)/C=N/N1CCN(c2ccccn2)CC1,-,.,-,37.7,.,-
O=C(Nc1ccccn1)c1ccc(CN(c2ccccc2)S(=O)(=O)c2ccccc2)cc1,.,-,.,.,.,.
CCCCCCn1c(=O)c(-c2ccccc2)c(O)c2ccccc21,-,.,-,38,.,-
CC1=NN(c2ccc(Cl)c(Cl)c2)C(=O)/C1=C/c1ccco1,.,-,.,.,.,.
CS(=O)(=O)N(CC(=O)O)c1ccc(Oc2ccccc2)cc1,-,-,-,35.6,-,-
COc1cc(CNC2CCCCCC2)cc(OC)c1O,-,-,-,-,-,-
CC(C)(C)c1[nH]nc2c1C(Cc1ccccc1)C(C#N)=C(N)O2 (stereo not given),-,-,-,40,64,-
Cc1nn(C(C)C(=O)N2CCc3ccccc3C2)c(=O)c2cc3occc3n12 (stereo not given),-,-,-,-,-,-
N#Cc1c(N)oc(-c2ccc3c(c2)OCO3)c1-c1ccc2c(c1)OCO2,-,-,-,-,72.3,-
Cc1sc2nc(CN3CCOCC3)nc(Oc3ccc(NC(=O)c4ccco4)cc3)c2c1C,-,-,.,-,-,-
Cc1nc(NC(C)c2ccccc2)c2oc3ccccc3c2n1 (stereo not given),-,-,-,74,-,-
O=C1C2ON(c3ccccc3)C(c3ccncc3)C2C(=O)N1c1ccccc1 (stereo not given),-,-,-,-,-,-
Nc1cccc2nc3ccccc3cc12,-,.,-,-,.,57
Nn1c(SC/C=C/c2ccccc2)nnc1-c1ccncc1,-,-,-,-,-,-
COc1ccc(S(=O)(=O)N(CC(=O)N2CCCCCC2)c2cc(C)cc(C)c2)cc1OC,.,-,.,.,.,.
COc1ccc(C(=O)NC2CCSC2=O)cc1[N+](=O)[O-] (stereo not given),.,-,.,.,.,.
Cc1nc(SCC(=O)Nc2cccc(Cl)c2)n[nH]1,-,-,-,44,-,-
O=C(Nc1ccc2oc(-c3cccc4ccccc34)nc2c1)c1ncn[nH]1,-,.,.,-,.,-
Cc1ccc(Nc2cc(C)nc(-c3ccccc3O)n2)cc1,-,.,-,40,.,-
CC(=O)Oc1ccc(/C=C2\SC(=S)NC2=O)cc1,.,-,.,.,.,.
O=c1c(Cc2ccc(Cl)cc2)c(O)ccn1Cc1cccc(Cl)c1,-,.,-,-,.,-
SMILES,PostGolgi yeast,HePTP inhibitor,PLAP activator,PostGolgi ctrl,tolC growth inh,Ecoli WT expand
Cn1c(SC/C=C/c2ccccc2)nnc1-c1ccco1,-,-,.,30,-,-
Cc1cc(NCCCCO)n2c(nc3ccccc32)c1C#N,-,-,-,-,-,-
C/C(=N\NC(=O)c1ccc(Cl)cc1O)c1ccc(Cl)cc1,.,-,.,.,.,.
COc1cc(/C=N/Nc2nn[nH]n2)cc2c1OCO2,.,-,.,.,.,.
CCOC(=O)c1ccccc1NC(=O)CN(c1ccccc1CC)S(C)(=O)=O,.,-,.,.,.,.
CC(c1ccco1)N(C(=O)COc1ccc(Cl)cc1)c1ccccn1 (stereo not given),-,-,-,-,-,-
CC1=NN(c2ccc(Cl)c(C(=O)O)c2)C(=O)/C1=C\c1ccco1,.,73,.,.,.,.
O=C1CC(c2ccco2)Cc2nc(N3CCc4ccccc4C3)ncc21 (stereo not given),-,-,-,42,-,-
O=C(CSc1cccc2cccnc12)Nc1nnc(-c2ccccc2)s1,.,-,.,.,.,.
Cc1ccccc1/C=N/NC(=O)c1ccc(-c2ccccc2)cc1,.,-,.,.,.,.
CCc1n[nH]c2c1/C(=N\O)CC(C)(C)C2,98,-,-,-,-,-
CCOc1ccccc1NC(=O)c1c(NC(=O)c2ccco2)sc2c1CCC2,.,-,.,.,.,.

# Screens from PubChem BioAssay.
